This is an account of results in ChEMBL document CHEMBL1123422, “1-Ethyl-7-[3-[(ethylamino)methyl]-1-pyrrolidinyl]-6,8-difluoro-1,4- dihydro-4-oxo-3-quinoline-carboxylic acid. New quinolone antibacterial with potent gram-positive activity” (1986).

For one assay, the system named is Enterobacter cloacae. Kind of assay: Compound was tested for inhibition of the gram-negative organism […] HA 2646. In kind it is functional.
For assay [1], the system named is Pseudomonas aeruginosa. Kind of assay: (§1) Compound was tested for inhibition of the gram-negative organism Pseudomonas aeruginosa UI-18. The class given is functional. Put shortly:
(§2)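 MICs read in standard microdilution (microtitration) format against a panel of 10 bacterial organisms; values in µg/mL.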

Assay [2] relates to Escherichia coli. Kind of assay: (§3) Compound was tested for inhibition of the gram-negative organism Escherichia coli H560. In kind it is functional. Put shortly: as §2
The test system of assay [3] is Escherichia coli. Kind of assay: (§4) Compound was tested for inhibition of the gram-negative organism Escherichia coli vogel. In kind it is functional. Put shortly: as §2
The target in assay [4] is DNA gyrase (Escherichia coli) (UniProt P0AES6+P0AES4). Kind of assay: Inhibition of DNA gyrase of Escherichia coli H560 cells. Put shortly: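 DNA gyrase purified from Escherichia coli H560 cells. Cleavage assay: drug-gyrase-DNA complex denatured, converting closed circular DNA to linear DNA. Linear DNA resolved by gel electrophoresis and stained with ethidium bromide. Value is the minimum drug concentration (µg/mL) giving linear DNA at an intensity relative to oxolinic acid at 10 µg/mL. Aqueous drug stocks made up in 0.1 N NaOH or KOH.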

Assay [5] has as its system Staphylococcus aureus. Kind of assay: (§5) Compound was tested for inhibition of the […] organism […] H228. In kind it is functional. Put shortly: as §2
In assay [6] the test system is Mus musculus. The experiment in a line: Compound was evaluated for protective dose against the Escherichia coli vogel lethal infection following peroral administration in mouse. The class given is functional. The note with it: po, read-out: PD50. The method in brief:
(§6)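 Acute lethal systemic infection in female Charles River CD-1 mice (18–22 g), challenged intraperitoneally with an estimated 100 median lethal dose in 5% hog gastric mucin. Single doses in a twofold rising series were given with the challenge, sc as aqueous solution or po by gavage in 5% gum acacia. PD50 (mg/kg) was estimated by log probit from survival of eight mice per dose.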

Assay [7] concerns Enterococcus faecalis. The experiment in a line: (§7) Compound was tested for inhibition of the […] organism Streptococcus faecalis MGH-2. In kind it is functional. The method in brief: as §2
Assay [8] concerns Streptococcus pneumoniae. Kind of assay: (§8) Compound was tested for inhibition of the […] organism Streptococcus pneumoniae SV-1. In kind it is functional. The method in brief: as §2
For assay [9], the system named is Mus musculus. The experiment in a line: Compound was evaluated for protective dose against Streptococcus pneumoniae SV-1 lethal infection following sc administration. To be noted: read-out: PD50. The class given is functional. Put shortly:
(§9)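 Female Charles River CD-1 mice (18–22 g) were challenged intraperitoneally with an estimated 100 median lethal dose in tryptic soy broth. Single doses, in a twofold rising series, were given at the same time as challenge: subcutaneously as aqueous solution, or orally by gavage in 5% gum acacia. Survival in groups of eight mice per dose gave PD50 (mg/kg) by log probit.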

Assay [10] concerns Mus musculus. The experiment in a line: Compound was evaluated for protective dose against the Streptococcus pneumoniae SV-1 lethal infection following po administration. The class given is functional. To be noted: read-out: PD50. Put shortly: as §9
Assay [11] concerns Mus musculus. Kind of assay: Compound was evaluated for protective dose against the Escherichia coli vogel lethal infection following sc administration in mouse. The class given is functional. To be noted: read-out: PD50. Put shortly: as §6
The subject of assay [12] is Streptococcus pyogenes. The experiment in a line: (§10) Compound was tested for inhibition of the […] organism Streptococcus pyogenes C203. The class given is functional. The method in brief:
as §2

Assay [13] has as its system Klebsiella pneumoniae. The experiment in a line: (§11) Compound was tested for inhibition of the gram-negative organism Klebsiella pneumoniae MGH-2. In kind it is functional. Put shortly:
as §2

In assay [14] the test system is Mus musculus. The experiment in a line: Compound was evaluated for protective dose against the […] UC-76 lethal infection following sc administration in mouse. In kind it is functional. The note with it: read-out: PD50. Put shortly: as §6
Assay [15] relates to Providencia rettgeri. The experiment in a line: (§12) Compound was tested for inhibition of the gram-negative organism Providencia rettgeri H1771. In kind it is functional. Put shortly: as §2
Assay [16] concerns Staphylococcus aureus. The experiment in a line: (§13) Compound was tested for inhibition of the […] organism […] UC-76. The class given is functional. The method in brief:
as §2

The subject of assay [17] is Mus musculus. Kind of assay: Compound was evaluated for protective dose against the […] UC-76 lethal infection following po administration in mouse. In kind it is functional. The note with it: read-out: PD50. The method in brief:
as §6

Assay [18] concerns Klebsiella pneumoniae. Described as §11. The class given is functional. The source holds these as a separate data set.
Assay [19] deals with Enterococcus faecalis. The assay is described as §7. The class given is functional. This is another data set of the same source.
For assay [20], the system named is Escherichia coli. The description is as §3. In kind it is functional. This is another data set of the same source.
The test system of assay [21] is Pseudomonas aeruginosa. Described as §1. In kind it is functional. This is another data set of the same source.
The subject of assay [22] is Providencia rettgeri. The assay is described as §12. In kind it is functional. This is another data set of the same source.
Assay [23] concerns Escherichia coli. The experiment in a line: Compound was tested for inhibition of target enzyme DNA gyrase obtained from Escherichia coli H560 cells. The class given is functional. The method in brief:
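Gyrase isolated from E. coli H560 cells. Drug-gyrase-DNA complex denatured, and closed circular DNA converted to linear DNA. Linear DNA resolved by gel electrophoresis and stained with ethidium bromide. Value is the minimum drug concentration (µg/mL) giving linear DNA at an intensity relative to oxolinic acid at 10 µg/mL. Aqueous drug stocks made in 0.1 N NaOH or KOH.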

In assay [24] the test system is Streptococcus pyogenes. Described as §10. In kind it is functional. This is another data set of the same source.
The subject of assay [25] is Streptococcus pneumoniae. Described as §8. In kind it is functional. This is another data set of the same source.
The subject of assay [26] is Escherichia coli. The description is as §4. The class given is functional. The source holds these as a separate data set.
The subject of assay [27] is Staphylococcus aureus. The assay is described as §13. The class given is functional. This is another data set of the same source.
Assay [28] has as its system Staphylococcus aureus. The assay is described as §5. In kind it is functional. This is another data set of the same source.

Converted amounts (≈) assume the structure as drawn.

Turning to `CCNCC1CCN(c2c(F)cc3c(=O)c(C(=O)O)cn(CC)c3c2F)C1` (stereo unspecified) [MERAFLOXACIN], the MIC was determined as 0.2 µg/mL (≈ 0.527 µM) with Enterobacter cloacae; 1.6 µg/mL (≈ 4.22 µM) against Pseudomonas aeruginosa [1]; 0.1 µg/mL (≈ 0.264 µM) in the assay with Escherichia coli [2]; 0.1 µg/mL (≈ 0.264 µM) against Escherichia coli [3]; 0.1 µg/mL (≈ 0.264 µM) against Staphylococcus aureus [5]; 0.1 µg/mL (≈ 0.264 µM) with Enterococcus faecalis [7]. Also, the MIC with Streptococcus pneumoniae [8] stood at 0.1 µg/mL (≈ 0.264 µM); in the assay with Streptococcus pyogenes [12], 0.1 µg/mL (≈ 0.264 µM); in the assay on Klebsiella pneumoniae [13], 0.2 µg/mL (≈ 0.527 µM); in the assay on Providencia rettgeri [15] it was 0.4 µg/mL (≈ 1.05 µM); against Staphylococcus aureus [16] it was 0.05 µg/mL (≈ 0.132 µM). In assay [4], this compound displayed a Min concentration of 2.5 µg/mL. In addition, the ED50 with Mus musculus [6] turned out to be 12 mg/kg; with Mus musculus [9], 4.4 mg/kg; in the assay with Mus musculus [10] it was 20 mg/kg; in the assay with Mus musculus [11], 1.7 mg/kg; in the assay with Mus musculus [14], 1.6 mg/kg; with Mus musculus [17], 2.8 mg/kg.
As to `CCn1cc(C(=O)O)c(=O)c2cc(F)c(N3CCNCC3)cc21` [NORFLOXACIN], the MIC against Klebsiella pneumoniae [18] turned out to be 0.05 µg/mL (≈ 0.157 µM); against Enterococcus faecalis [19], 1.6 µg/mL (≈ 5.01 µM); in the assay with Enterobacter cloacae, 0.1 µg/mL (≈ 0.313 µM); in the assay on Escherichia coli [20], 0.1 µg/mL (≈ 0.313 µM); against Pseudomonas aeruginosa [21] it was 0.2 µg/mL (≈ 0.626 µM); against Providencia rettgeri [22], 0.025 µg/mL (≈ 0.0783 µM). Moreover, the MIC in the assay on Escherichia coli [23] was 1 µg/mL (≈ 3.13 µM); against Streptococcus pyogenes [24], 0.8 µg/mL (≈ 2.51 µM); with Streptococcus pneumoniae [25], 1.6 µg/mL (≈ 5.01 µM); against Escherichia coli [26] it was 0.025 µg/mL (≈ 0.0783 µM); against Staphylococcus aureus [27], 0.05 µg/mL (≈ 0.157 µM); with Staphylococcus aureus [28], 0.8 µg/mL (≈ 2.51 µM). The ED50 with Mus musculus [6] was 4 mg/kg; in the assay on Mus musculus [9], above 100 mg/kg; with Mus musculus [10], 150 mg/kg; in the assay on Mus musculus [11], 1 mg/kg; in the assay on Mus musculus [14], 15 mg/kg; in the assay with Mus musculus [17], 23 mg/kg.

For orientation: MIC means the least concentration at which growth counts as inhibited.
